Results published in the M2OR odorant receptor database.

These molecules were tested against T1, OR10J5 (Homo sapiens) (UniProt Q8NHC4). Settings: stereoisomer not certain.
T1 sequence (whole entry): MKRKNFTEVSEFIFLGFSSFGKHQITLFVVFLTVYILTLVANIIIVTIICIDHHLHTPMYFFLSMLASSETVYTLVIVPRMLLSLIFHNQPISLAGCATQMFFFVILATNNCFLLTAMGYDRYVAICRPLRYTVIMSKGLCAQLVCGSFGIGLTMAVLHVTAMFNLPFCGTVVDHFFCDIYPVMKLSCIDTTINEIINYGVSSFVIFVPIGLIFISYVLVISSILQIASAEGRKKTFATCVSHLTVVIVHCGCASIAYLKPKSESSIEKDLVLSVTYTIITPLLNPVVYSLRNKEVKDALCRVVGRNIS
In short: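 Transient luciferase assays in mammalian cell lines were common, though methods varied by source. The values come from published papers and their supplementary material, with extra details from the original authors when needed. Responsive refers to a measured signal the original authors judged statistically different from baseline, and non-responsive (inactive) to the remainder.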
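Also: active if original authors judged signal statistically different from baseline.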

Odorant receptor agonist call, inactive:
CCCCC(C)=O
CCCCCC1=C(C)CCC1=O
CCCCCCCO
CCC(=O)O
CCCCCCCC(C)=O
O=c1ccc2ccccc2o1
CCCCCCCCCC(=O)[O-].[H+]
CCCCCCCCCO
COc1cc(C(=O)O)ccc1O
CCCCCC=O
CC(=O)Oc1ccccc1
CCCCOC=O
CCCCCCCCCS
CCCCCOC(=O)CCCCC
CC(C)=CCCC(C)=CCO
CCCCCC(=O)CC
O=C1Cc2ccccc2O1
CCCCCCO
CC(C)=CCCC(C)CCO (stereo not given)
CCCCC(=O)O
C=C(C)C1CCC(C)C(=O)C1 (stereo not given)
CCC(=O)C(=O)CC
CC(=O)OCc1ccccc1
CCC(C(=O)O)c1ccccc1 (stereo not given)
C=CCOC(=O)CCCCCC
CCCCCO
O=C(c1ccccc1)c1ccccc1
CC(=O)OCC=C(C)C
CCCC(=O)C(C)=O
CCOC(=O)C(C)C
